Key:
MCF7 = assay: Antiproliferative activity against ERalpha positive human MCF7 cells after 72 hrs by MTS/PMS assay; format: functional, cell-based; conditions: MCF7, 72 h
Procedure, shortened: (§1)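 MCF-7 and SKBr3 cells grown in 1:1 DMEM:Ham's F-12 with non-essential amino acids, 2 mM L-glutamine, penicillin/streptomycin, 10% FBS. Seeded 2000 cells/well, attached overnight, then exposed to varying concentrations in DMSO (1% final) for 72 hr at 37 °C, 5% CO2. Viable cells read by MTS/PMS; 1% DMSO wells set as 100% proliferation. Mean ± SEM, three experiments in triplicate.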

Heat shock protein HSP90 [1] = biological target: T1, Heat shock protein HSP90 (Homo sapiens, UniProt P07900+P08238); assay: Inhibition of Hsp90 in human SKBR3 cells assessed as down-regulation of Her2 protein by ELISA; format: cell-based; conditions: sk-br-3
Procedure, shortened: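 SKBr3 cells seeded 3000/well, attached overnight, dosed at varying concentrations for 24 hr. Cells washed with ice-cold PBS/1% Tween, fixed and permeabilised in -20 °C methanol (4 °C, 10 min), blocked in 5% BSA/PBST 1 hr, probed with rabbit anti-Her2 (1:500, 4 °C overnight), then HRP anti-rabbit IgG (1:1000, 2 hr rt); chemiluminescence read. Mean ± SEM, three experiments in triplicate.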

SK-BR-3 = assay: Antiproliferative activity against ERalpha negative/Her2 over expressing human SKBR3 cells after 72 hrs by MTS/PMS assay; format: functional, cell-based; conditions: SK-BR-3, 72 h; procedure, shortened: as §1
[2] = Inhibition of Hsp90-dependent renaturation of firefly luciferase in rabbit reticulocyte lysate at 25 ug/mL; design: species or system Oryctolagus cuniculus
Heat shock protein HSP90 [3] = biological target: T1, Heat shock protein HSP90; assay: Inhibition of Hsp90 in human MCF7 cells assessed as degradation of Her2 protein by Western blot analysis; format: cell-based
Procedure, shortened: (§2)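 MCF-7 cells seeded at 1×10^6 per dish, attached overnight, treated at varying concentrations for 24 h (37 °C, 5% CO2), then harvested and immunoblotted for client proteins (Her2, Raf-1, Akt) with actin as non-client reference; GA (500 nM) and DMSO as controls.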

Heat shock protein HSP90 [4] = biological target: T1, Heat shock protein HSP90; assay: Inhibition of Hsp90 in human MCF7 cells assessed as degradation of Akt protein by Western blot analysis; format: cell-based; procedure, shortened: as §2
Heat shock protein HSP90 [5] = biological target: T1, Heat shock protein HSP90; assay: Inhibition of Hsp90 in human MCF7 cells assessed as degradation of Raf1 protein by Western blot analysis; format: cell-based; procedure, shortened: as §2

Row | Structure (SMILES) | IC50 (MCF7) | IC50 (Heat shock protein HSP90 [1]) | IC50 (SK-BR-3) | IC50 [2] | Activity (Heat shock protein HSP90 [3]) | Activity (Heat shock protein HSP90 [4]) | Activity (Heat shock protein HSP90 [5])
1 | COc1ccc(C2=C(NC(=O)c3ccc(Cl)cc3)C(=O)c3ccccc3C2=O)cc1 | 3.3 µM | 3 µM | – | – | – | – | –
2 | COc1ccc(C2=C(NC(C)=O)C(=O)c3ccccc3C2=O)cc1 | – | 2.2 µM | 2.7 µM | – | – | – | –
3 | O=C(NC1=C(c2ccc(Oc3ccccc3)cc2)C(=O)c2ccccc2C1=O)c1ccccc1 | 23 µM | > 100 µM | > 100 µM | – | – | – | –
4 | O=C(NC1=C(c2ccc3oc4ccccc4c3c2)C(=O)c2ccccc2C1=O)c1ccccc1 | 6 µM | > 100 µM | > 100 µM | – | – | – | –
5 | COc1ccc(C2=C(NC(=O)c3ccc(OC)c(-c4cccc(OC)c4)c3)C(=O)c3ccccc3C2=O)cc1 | > 100 µM | > 100 µM | > 100 µM | 86 µM | – | – | –
6 | CC(=O)NC1=C(N2CCOCC2)C(=O)c2nonc2C1=O | 19 µM | 1.2 µM | 2.9 µM | 0.38 µM | – | – | –
7 | O=C(NC1=C(c2ccc(Cl)cc2)C(=O)c2ccccc2C1=O)c1ccccc1 | 2.6 µM | 1.8 µM | 8.5 µM | 1.4 µM | – | – | –
8 | COc1cccc(-c2cc(C(=O)NC3=C(Cl)C(=O)c4ccccc4C3=O)ccc2OC)c1 | 3 µM | 1.7 µM | – | 1.6 µM | Dose-dependent effect | Dose-dependent effect | Dose-dependent effect
9 | O=C(NC1=C(c2ccccc2Cl)C(=O)c2ccccc2C1=O)c1ccccc1 | – | 1.8 µM | 4 µM | – | – | – | –
10 | COc1ccc(C2=C(NC(=O)c3cccc(Cl)c3)C(=O)c3ccccc3C2=O)cc1 | 3.4 µM | 12.9 µM | 9.5 µM | – | – | – | –
11 | CC(=O)NC1=C(c2ccc3oc4ccccc4c3c2)C(=O)c2ccccc2C1=O | 2.4 µM | 13.3 µM | 6.8 µM | – | – | – | –
12 | CC(=O)NC1=C(c2ccccc2Cl)C(=O)c2ccccc2C1=O | 3 µM | 2.3 µM | 3.6 µM | – | – | – | –
13 | COc1ccccc1C1=C(NC(C)=O)C(=O)c2ccccc2C1=O | 2.2 µM | 2.5 µM | 1.7 µM | 1.6 µM | – | – | –
14 | COc1cccc(C2=C(NC(C)=O)C(=O)c3ccccc3C2=O)c1 | 2.7 µM | 4.8 µM | 3.9 µM | – | – | – | –
15 | CC(=O)NC1=C(c2ccc(Oc3ccccc3)cc2)C(=O)c2ccccc2C1=O | 2.5 µM | 24.6 µM | 12.1 µM | – | – | – | –
16 | COc1ccc(C2=C(NC(=O)c3ccc4ccccc4c3)C(=O)c3ccccc3C2=O)cc1 | 6.8 µM | > 100 µM | > 100 µM | – | – | – | –
17 | O=C(NC1=C(c2cccc(Cl)c2)C(=O)c2ccccc2C1=O)c1ccccc1 | 4.8 µM | 6.3 µM | 12.7 µM | – | – | – | –
18 | COc1ccc(C2=C(NC(=O)c3ccccc3Cl)C(=O)c3ccccc3C2=O)cc1 | 2.2 µM | 2 µM | 5.5 µM | – | Dose-dependent effect | Dose-dependent effect | Dose-dependent effect
19 | COc1ccc(C2=C(NC(=O)c3cccc4ccccc34)C(=O)c3ccccc3C2=O)cc1 | 2.2 µM | 9.9 µM | 5.8 µM | – | – | – | –

The next lines start with the values.

Row | IC50 (MCF7) | IC50 (Heat shock protein HSP90 [1]) | IC50 (SK-BR-3) | IC50 [2] | Activity (Heat shock protein HSP90 [3]) | Activity (Heat shock protein HSP90 [4]) | Activity (Heat shock protein HSP90 [5]) | Structure (SMILES)
20 | 2.1 µM | 5.8 µM | 7.9 µM | – | – | – | – | COc1ccc(C2=C(NC(=O)c3ccccc3OC)C(=O)c3ccccc3C2=O)cc1
21 | 2.1 µM | 3.8 µM | 6.8 µM | – | – | – | – | O=C(NC1=C(c2ccccc2)C(=O)c2ccccc2C1=O)c1ccccc1
22 | 1.9 µM | 2.5 µM | 4.8 µM | 1.4 µM | – | – | – | COc1ccc(C2=C(NC(=O)C3CCCCC3)C(=O)c3ccccc3C2=O)cc1
23 | 2.2 µM | 3 µM | 1.9 µM | 39 µM | – | – | – | COc1ccccc1C1=C(NC(=O)c2ccccc2)C(=O)c2ccccc2C1=O
24 | 1.8 µM | 44.2 µM | 6.4 µM | – | – | – | – | COc1ccc(C2=C(NC(=O)c3cccc(OC)c3)C(=O)c3ccccc3C2=O)cc1
25 | 1.8 µM | 30.1 µM | 2.1 µM | – | – | – | – | O=C(NC1=C(Cl)C(=O)c2ccccc2C1=O)c1ccccc1
26 | 0.21 µM | 3.3 µM | 0.82 µM | 0.25 µM | – | – | – | CC(=O)C1=C(c2ccccc2)C(=O)c2ccccc2C1=O
27 | 1.4 µM | 5.3 µM | 1.8 µM | 0.2 µM | Dose-dependent effect | Dose-dependent effect | Dose-dependent effect | CC(=O)NC1=C(c2ccc(Cl)cc2)C(=O)c2ccccc2C1=O
28 | 1.3 µM | 2 µM | 2.5 µM | – | – | – | – | CC(=O)NC1=C(c2cccc(Cl)c2)C(=O)c2ccccc2C1=O
29 | 1.7 µM | 6.6 µM | 0.6 µM | 5 µM | – | – | – | CC(=O)NC1=C(Cl)C(=O)c2ccccc2C1=O
30 | 1.4 µM | 2.8 µM | 4 µM | – | – | – | – | COc1ccc(C2=C(NC(=O)c3ccccc3)C(=O)c3ccccc3C2=O)cc1
31 | 1.6 µM | 3.2 µM | 1.5 µM | – | – | – | – | CC(=O)NC1=C(c2ccccc2)C(=O)c2ccccc2C1=O
32 | 1.5 µM | 2.4 µM | 6.4 µM | 24 µM | – | – | – | COc1ccc(C(=O)NC2=C(c3ccc(OC)cc3)C(=O)c3ccccc3C2=O)cc1
33 | 0.83 µM | 1.2 µM | 0.87 µM | 0.02 µM | – | – | – | O=C1c2ccccc2C(=O)c2c1nc1ccccn21
34 | 1.4 µM | 2.7 µM | – | – | – | – | – | COc1cccc(C2=C(NC(=O)c3ccccc3)C(=O)c3ccccc3C2=O)c1
